# Measurements taken from ChEMBL document CHEMBL2346602, “A potent bivalent Smac mimetic (SM-1200) achieving rapid, complete, and durable tumor regression in mice” (J Med Chem, 2013).
# The source made the active and inactive calls. The calls are words filed in the database; no cut-off is given here.
# Tests used:
# [1] = tested on: Rattus norvegicus; assay: Apparent volume of distribution during terminal phase in Sprague-Dawley rat at 1 mg/kg, iv; format: ADME, organism-based; set-up: dose 1 mg/kg, route intravenous; conditions: in vivo
# [2] = Elimination half life in Sprague-Dawley rat at 1 mg/kg, iv; format: ADME, organism-based; set-up: dose 1 mg/kg, route intravenous; conditions: in vivo, read-out: beta t1/2 (converted)
# [3] = AUC in Sprague-Dawley rat at 1 mg/kg, iv; format: ADME, organism-based; set-up: dose 1 mg/kg, route intravenous; conditions: plasma
# [4] = tested on: MDA-MB-231; assay: Induction of apoptosis in human MDA-MB-231 cells assessed as apoptotic cells at 10 nM after 24 hrs by trypan blue assay relative to control; format: functional
# In short: (§1)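 MDA-MB-231 cells were exposed to graded compound concentrations for 24 h and viability scored by trypan blue exclusion. Blue or morphologically unhealthy cells counted as dead. At least 100 cells per treatment were scored, in triplicate.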
# [5] = tested on: MDA-MB-231; assay: Induction of apoptosis in human MDA-MB-231 cells assessed as PARP cleavage after 24 hrs by Western blot analysis; format: functional, cell-based
# In short: (§2)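 MDA-MB-231 cells were treated 24 h with graded concentrations. Lysates were made in Tris/NaCl/EDTA/SDS/NP-40 buffer with PMSF and protease inhibitors on ice, then run on 4−20% SDS-PAGE and blotted to PVDF. Blots were probed for cIAP1, cleaved PARP, and caspase-8, -9 and -3 (full-length and cleaved), with HRP chemiluminescent detection.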
# [6] = tested on: MDA-MB-231; assay: Induction of apoptosis in human MDA-MB-231 cells assessed as apoptotic cells after 24 hrs by trypan blue assay; format: functional, cell-based; in short: as §1
# [7] = tested on: MDA-MB-231; assay: Induction of apoptosis in human MDA-MB-231 cells assessed as caspase-3 cleavage after 24 hrs by Western blot analysis; format: functional, cell-based; in short: as §2
# [8] = tested on: MDA-MB-231; assay: Induction of apoptosis in human MDA-MB-231 cells assessed as caspase-8 cleavage after 24 hrs by Western blot analysis; format: functional, cell-based; in short: as §2
# [9] = tested on: MDA-MB-231; assay: Induction of apoptosis in human MDA-MB-231 cells assessed as cIAP1 degradation at 0.3 nM after 24 hrs by Western blot analysis; format: functional, cell-based; in short: as §2
# [10] = tested on: MDA-MB-231; assay: Antitumor activity against human MDA-MB-231 cells xenografted in nude immunodeficient mouse assessed as tumor regression at 10 mg/kg/week, iv after 4 weeks relative to vehicle-treated control; format: functional
# In short: (§3)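 5 × 10⁶ MDA-MB-231 cells in 50% Matrigel injected subcutaneously, one tumor per mouse. Dosing began on day 28, at mean tumor volume 100 mm³. Tumor volume and body weight were tracked. Groups were compared by t test.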
# [11] = tested on: MDA-MB-231; assay: Antitumor activity against human MDA-MB-231 cells xenografted in nude immunodeficient mouse assessed as tumor regression at 3 mg/kg/week, iv after 4 weeks relative to vehicle-treated control; format: functional; in short: as §3
# [12] = tested on: MDA-MB-231; assay: Antitumor activity against human MDA-MB-231 cells xenografted in nude immunodeficient mouse assessed as tumor regression at 10 mg/kg/week, iv after 1 week relative to vehicle-treated control; format: functional; in short: as §3
# [13] = tested on: MDA-MB-231; assay: Antitumor activity against human MDA-MB-231 cells xenografted in nude immunodeficient mouse assessed as tumor regression at 3 mg/kg/week, iv after 1 week relative to vehicle-treated control; format: functional; in short: as §3
# [14] = tested on: Rattus norvegicus; assay: Apparent volume of distribution during terminal phase in Sprague-Dawley rat at […], iv; format: ADME, organism-based; set-up: dose 2.5 mg/kg, route intravenous; conditions: in vivo
# [15] = Elimination half life in Sprague-Dawley rat at […], iv; format: ADME, organism-based; set-up: dose 2.5 mg/kg, route intravenous; conditions: in vivo, read-out: beta t1/2 (converted)
# [16] = AUC in Sprague-Dawley rat at […], iv; format: ADME, organism-based; set-up: dose 2.5 mg/kg, route intravenous; conditions: plasma
# [17] = tested on: MDA-MB-231; assay: Induction of apoptosis in human MDA-MB-231 cells assessed as cIAP1 degradation at 1 nM after 24 hrs by Western blot analysis; format: functional, cell-based; in short: as §2
# [18] = tested on: Mus musculus; assay: Toxicity in nude immunodeficient mouse xenografted with human MDA-MB-231 cells assessed as body weight change at 3 to 10 mg/kg, iv administered every week for 4 weeks measured over 76 days; format: organism-based; set-up: dose 3-10 mg/kg, route intravenous; conditions: in vivo, 1824 h; in short: as §3
# [19] = tested on: MDA-MB-231; assay: Induction of apoptosis in human MDA-MB-231 cells xenografted in SCID mouse assessed as decrease in XIAP level at 5 mg/kg, iv after 8 to 24 hrs by Western blot analysis; format: functional, organism-based; set-up: dose 5 mg/kg
# In short: (§4)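 SCID mice carried subcutaneous dorsal MDA-MB-231 xenografts (5 × 10⁶ cells with Matrigel). At about 100 mm³, mice got a single iv dose of 5 mg/kg or vehicle. They were sacrificed at set time points, and tumor lysates were Western blotted for cIAP1, XIAP, caspase-3, PARP and cleaved PARP.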
# [20] = tested on: MDA-MB-231; assay: Induction of apoptosis in human MDA-MB-231 cells xenografted in SCID mouse assessed as caspase 3 cleavage at 5 mg/kg, iv measured at 4 hrs by Western blot analysis; format: functional, organism-based; set-up: dose 5 mg/kg; in short: as §4
# [21] = tested on: MDA-MB-231; assay: Induction of apoptosis in human MDA-MB-231 cells xenografted in SCID mouse assessed as PARP cleavage at 5 mg/kg, iv after 4 to 24 hrs by Western blot analysis; format: functional, organism-based; set-up: dose 5 mg/kg; in short: as §4
# [22] = tested on: MDA-MB-231; assay: Induction of apoptosis in human MDA-MB-231 cells xenografted in SCID mouse assessed as cIAP1 degradation at 5 mg/kg, after 2 to 24 hrs by Western blot analysis; format: functional, organism-based; set-up: dose 5 mg/kg; in short: as §4
# [23] = tested on: MDA-MB-231; assay: Antitumor activity against human MDA-MB-231 cells xenografted in nude immunodeficient mouse assessed as tumor regression at 7.5 mg/kg, iv administered every week for 4 weeks measured over 76 days; format: functional, organism-based; set-up: dose 7.5 mg/kg; in short: as §3
# [24] = tested on: MDA-MB-231; assay: Antitumor activity against human MDA-MB-231 cells xenografted in nude immunodeficient mouse assessed as tumor growth inhibition at 7.5 mg/kg, iv administered every week for 4 weeks measured over 76 days; format: functional, organism-based; set-up: dose 7.5 mg/kg; in short: as §3
smiles,measurement,setting,value
CN[C@@H](C)C(=O)N[C@H]1CCCC[C@H]2CC[C@@H](C(=O)N[C@@H](c3ccccc3)c3cn(CCCCc4ccc(CCCCn5cc([C@@H](NC(=O)[C@@H]6CC[C@@H]7CCCC[C@H](NC(=O)[C@H](C)NC)C(=O)N76)c6ccccc6)nn5)cc4)nn3)N2C1=O,Vz/F,[1],1 L/kg
same,half-life,[2],8.4 min
same,AUC,[3],221 ng·h/mL
same,Activity,[4],>75%
same,Activity,[5],Dose-dependent effect
same,Activity,[6],Dose-dependent effect
same,Activity,[7],Dose-dependent effect
same,Activity,[8],Dose-dependent effect
same,Activity,[9],Active
CN[C@@H](C)C(=O)N[C@H]1CN(C(=O)Nc2ccc(NC(=O)N3CC[C@H]4CC[C@@H](C(=O)NC(c5ccccc5)c5ccccc5)N4C(=O)[C@@H](NC(=O)[C@H](C)NC)C3)cc2)CC[C@H]2CC[C@@H](C(=O)NC(c3ccccc3)c3ccccc3)N2C1=O,Activity,[10],99%
same,Activity,[11],93%
same,Activity,[12],88%
same,Activity,[13],55%
same,Vz/F,[14],0.5 L/kg
same,half-life,[15],4.9 h
same,AUC,[16],3770 ng·h/mL
same,Activity,[4],>75%
same,Activity,[5],Dose-dependent effect
same,Activity,[6],Dose-dependent effect
same,Activity,[7],Dose-dependent effect
same,Activity,[8],Dose-dependent effect
same,Activity,[17],Active
same,Activity,[18],Non-toxic
same,Activity,[19],Active
same,Activity,[20],Active
same,Activity,[21],Active
same,Activity,[22],Active
CC(=O)O[C@@]12CO[C@@H]1C[C@H](O)[C@@]1(C)C(=O)[C@H](O)C3=C(C)[C@@H](OC(=O)[C@H](O)[C@@H](NC(=O)OC(C)(C)C)c4ccccc4)C[C@@](O)([C@@H](OC(=O)c4ccccc4)[C@H]21)C3(C)C,Activity,[23],inactive
same,TGI,[24],Active
